Experiments:
[1] = target: Cytochrome P450 3A4 (Homo sapiens, UniProt P08684); test: Inhibition of CYP3A4; format: ADME
[2] = target: T1, Epoxide hydrolase 1 (Homo sapiens, UniProt P07099); test: Inhibition of human microsomal epoxide hydrolase
T1 sequence (P07099 whole entry): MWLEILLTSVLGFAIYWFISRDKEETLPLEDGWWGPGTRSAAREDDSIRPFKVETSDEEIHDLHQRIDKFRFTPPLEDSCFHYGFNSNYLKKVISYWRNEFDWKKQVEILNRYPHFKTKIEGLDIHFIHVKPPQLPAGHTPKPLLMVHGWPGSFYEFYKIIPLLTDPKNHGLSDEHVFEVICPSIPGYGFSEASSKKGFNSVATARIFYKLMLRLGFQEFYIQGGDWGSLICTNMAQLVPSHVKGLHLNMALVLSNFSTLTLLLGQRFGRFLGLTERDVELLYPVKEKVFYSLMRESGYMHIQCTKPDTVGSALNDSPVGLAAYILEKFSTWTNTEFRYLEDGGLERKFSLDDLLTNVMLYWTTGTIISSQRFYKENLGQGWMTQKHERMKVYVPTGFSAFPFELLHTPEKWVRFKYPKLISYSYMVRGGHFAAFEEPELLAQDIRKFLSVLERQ
Outline: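 Human mEH used as the counterscreen enzyme. Values come from one or two experiments, each in triplicate, with repeats within 20%.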

[3] = target: T2, Bifunctional epoxide hydrolase 2 (Rattus norvegicus, UniProt P80299); test: Inhibition of rat soluble epoxide hydrolase
T2 sequence (P80299 whole entry): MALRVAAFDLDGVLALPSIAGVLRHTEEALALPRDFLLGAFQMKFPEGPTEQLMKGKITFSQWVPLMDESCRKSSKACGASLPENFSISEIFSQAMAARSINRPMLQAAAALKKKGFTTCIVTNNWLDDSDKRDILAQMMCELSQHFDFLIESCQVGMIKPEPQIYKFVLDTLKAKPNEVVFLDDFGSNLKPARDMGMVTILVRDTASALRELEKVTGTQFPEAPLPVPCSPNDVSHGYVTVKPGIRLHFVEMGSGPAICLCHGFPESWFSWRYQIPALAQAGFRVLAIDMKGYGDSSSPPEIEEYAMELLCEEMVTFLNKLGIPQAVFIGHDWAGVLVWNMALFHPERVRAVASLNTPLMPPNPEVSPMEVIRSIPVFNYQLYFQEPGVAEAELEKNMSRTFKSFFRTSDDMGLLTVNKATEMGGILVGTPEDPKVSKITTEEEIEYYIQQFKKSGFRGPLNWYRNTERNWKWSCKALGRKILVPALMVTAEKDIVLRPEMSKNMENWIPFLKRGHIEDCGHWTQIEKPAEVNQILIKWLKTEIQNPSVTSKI

[4] = target: Cytochrome P450 2C9 (Homo sapiens, UniProt P11712); test: Inhibition of CYP2C9; format: ADME
[5] = target: Cytochrome P450 2D6 (Homo sapiens, UniProt P10635); test: Inhibition of CYP2D6; format: ADME
[6] = target: Sodium channel protein type 5 subunit alpha (Homo sapiens, UniProt Q14524); test: Inhibition of Nav1.5 channel
[7] = target: T3, Bifunctional epoxide hydrolase 2 (Homo sapiens, UniProt P34913); test: Inhibition of human soluble epoxide hydrolase
T3 sequence (P34913 whole entry): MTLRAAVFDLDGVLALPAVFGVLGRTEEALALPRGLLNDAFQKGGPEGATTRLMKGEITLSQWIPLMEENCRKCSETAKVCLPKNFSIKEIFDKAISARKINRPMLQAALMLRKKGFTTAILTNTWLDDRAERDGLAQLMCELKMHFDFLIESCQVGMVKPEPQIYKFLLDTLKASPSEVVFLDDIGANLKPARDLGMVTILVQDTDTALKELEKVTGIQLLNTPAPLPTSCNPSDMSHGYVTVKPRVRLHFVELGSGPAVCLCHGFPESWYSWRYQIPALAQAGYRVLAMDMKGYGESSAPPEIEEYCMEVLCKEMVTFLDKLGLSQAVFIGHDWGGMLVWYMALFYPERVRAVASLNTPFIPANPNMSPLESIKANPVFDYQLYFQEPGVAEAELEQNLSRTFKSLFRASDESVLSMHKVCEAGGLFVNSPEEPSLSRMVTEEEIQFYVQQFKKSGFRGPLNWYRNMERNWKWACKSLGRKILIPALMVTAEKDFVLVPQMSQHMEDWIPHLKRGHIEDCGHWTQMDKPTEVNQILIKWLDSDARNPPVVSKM

[8] = Inhibition of potassium channel IKr
[9] = target: L-type calcium channel; test: Inhibition of calcium channel diltiazem binding site
[10] = target: T3, Bifunctional epoxide hydrolase 2; test: Inhibition of human soluble epoxide hydrolase in HEK293 cells assessed as DHET production; format: cell-based
Outline: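 Whole-cell 14,15-DHET production assay in HEK293 cells, run with or without 10% human serum. Values come from one or two experiments, each in triplicate, with repeats within 20%.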

Cytochrome P450 3A4, sequence (P08684 whole entry): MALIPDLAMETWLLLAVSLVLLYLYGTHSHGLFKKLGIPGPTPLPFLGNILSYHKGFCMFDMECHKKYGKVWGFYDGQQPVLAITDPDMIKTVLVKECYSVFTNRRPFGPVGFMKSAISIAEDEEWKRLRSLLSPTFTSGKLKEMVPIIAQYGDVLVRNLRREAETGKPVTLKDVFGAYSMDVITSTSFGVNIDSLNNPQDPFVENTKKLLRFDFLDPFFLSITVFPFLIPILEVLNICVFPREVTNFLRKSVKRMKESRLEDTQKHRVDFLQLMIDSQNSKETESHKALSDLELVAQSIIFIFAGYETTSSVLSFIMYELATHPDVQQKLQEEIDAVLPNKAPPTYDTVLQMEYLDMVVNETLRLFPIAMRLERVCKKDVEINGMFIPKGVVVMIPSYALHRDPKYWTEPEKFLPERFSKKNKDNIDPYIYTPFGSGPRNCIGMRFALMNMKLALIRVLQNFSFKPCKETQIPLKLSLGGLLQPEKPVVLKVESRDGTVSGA
Cytochrome P450 2C9, sequence (P11712 whole entry): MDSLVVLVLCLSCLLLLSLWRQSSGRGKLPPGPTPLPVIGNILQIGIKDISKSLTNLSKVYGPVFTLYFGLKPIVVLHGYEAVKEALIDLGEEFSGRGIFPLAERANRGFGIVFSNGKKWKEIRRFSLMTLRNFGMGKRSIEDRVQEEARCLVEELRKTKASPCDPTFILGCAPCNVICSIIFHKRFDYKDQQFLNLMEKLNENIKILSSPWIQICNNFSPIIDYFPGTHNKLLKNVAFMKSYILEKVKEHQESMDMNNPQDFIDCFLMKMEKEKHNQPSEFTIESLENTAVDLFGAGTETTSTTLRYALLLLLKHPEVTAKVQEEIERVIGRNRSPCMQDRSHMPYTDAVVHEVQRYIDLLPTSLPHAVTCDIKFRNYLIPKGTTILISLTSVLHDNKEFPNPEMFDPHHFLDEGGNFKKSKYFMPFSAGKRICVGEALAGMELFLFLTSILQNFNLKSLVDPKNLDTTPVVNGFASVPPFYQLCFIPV
Sodium channel protein type 5 subunit alpha, sequence (Q14524 whole entry): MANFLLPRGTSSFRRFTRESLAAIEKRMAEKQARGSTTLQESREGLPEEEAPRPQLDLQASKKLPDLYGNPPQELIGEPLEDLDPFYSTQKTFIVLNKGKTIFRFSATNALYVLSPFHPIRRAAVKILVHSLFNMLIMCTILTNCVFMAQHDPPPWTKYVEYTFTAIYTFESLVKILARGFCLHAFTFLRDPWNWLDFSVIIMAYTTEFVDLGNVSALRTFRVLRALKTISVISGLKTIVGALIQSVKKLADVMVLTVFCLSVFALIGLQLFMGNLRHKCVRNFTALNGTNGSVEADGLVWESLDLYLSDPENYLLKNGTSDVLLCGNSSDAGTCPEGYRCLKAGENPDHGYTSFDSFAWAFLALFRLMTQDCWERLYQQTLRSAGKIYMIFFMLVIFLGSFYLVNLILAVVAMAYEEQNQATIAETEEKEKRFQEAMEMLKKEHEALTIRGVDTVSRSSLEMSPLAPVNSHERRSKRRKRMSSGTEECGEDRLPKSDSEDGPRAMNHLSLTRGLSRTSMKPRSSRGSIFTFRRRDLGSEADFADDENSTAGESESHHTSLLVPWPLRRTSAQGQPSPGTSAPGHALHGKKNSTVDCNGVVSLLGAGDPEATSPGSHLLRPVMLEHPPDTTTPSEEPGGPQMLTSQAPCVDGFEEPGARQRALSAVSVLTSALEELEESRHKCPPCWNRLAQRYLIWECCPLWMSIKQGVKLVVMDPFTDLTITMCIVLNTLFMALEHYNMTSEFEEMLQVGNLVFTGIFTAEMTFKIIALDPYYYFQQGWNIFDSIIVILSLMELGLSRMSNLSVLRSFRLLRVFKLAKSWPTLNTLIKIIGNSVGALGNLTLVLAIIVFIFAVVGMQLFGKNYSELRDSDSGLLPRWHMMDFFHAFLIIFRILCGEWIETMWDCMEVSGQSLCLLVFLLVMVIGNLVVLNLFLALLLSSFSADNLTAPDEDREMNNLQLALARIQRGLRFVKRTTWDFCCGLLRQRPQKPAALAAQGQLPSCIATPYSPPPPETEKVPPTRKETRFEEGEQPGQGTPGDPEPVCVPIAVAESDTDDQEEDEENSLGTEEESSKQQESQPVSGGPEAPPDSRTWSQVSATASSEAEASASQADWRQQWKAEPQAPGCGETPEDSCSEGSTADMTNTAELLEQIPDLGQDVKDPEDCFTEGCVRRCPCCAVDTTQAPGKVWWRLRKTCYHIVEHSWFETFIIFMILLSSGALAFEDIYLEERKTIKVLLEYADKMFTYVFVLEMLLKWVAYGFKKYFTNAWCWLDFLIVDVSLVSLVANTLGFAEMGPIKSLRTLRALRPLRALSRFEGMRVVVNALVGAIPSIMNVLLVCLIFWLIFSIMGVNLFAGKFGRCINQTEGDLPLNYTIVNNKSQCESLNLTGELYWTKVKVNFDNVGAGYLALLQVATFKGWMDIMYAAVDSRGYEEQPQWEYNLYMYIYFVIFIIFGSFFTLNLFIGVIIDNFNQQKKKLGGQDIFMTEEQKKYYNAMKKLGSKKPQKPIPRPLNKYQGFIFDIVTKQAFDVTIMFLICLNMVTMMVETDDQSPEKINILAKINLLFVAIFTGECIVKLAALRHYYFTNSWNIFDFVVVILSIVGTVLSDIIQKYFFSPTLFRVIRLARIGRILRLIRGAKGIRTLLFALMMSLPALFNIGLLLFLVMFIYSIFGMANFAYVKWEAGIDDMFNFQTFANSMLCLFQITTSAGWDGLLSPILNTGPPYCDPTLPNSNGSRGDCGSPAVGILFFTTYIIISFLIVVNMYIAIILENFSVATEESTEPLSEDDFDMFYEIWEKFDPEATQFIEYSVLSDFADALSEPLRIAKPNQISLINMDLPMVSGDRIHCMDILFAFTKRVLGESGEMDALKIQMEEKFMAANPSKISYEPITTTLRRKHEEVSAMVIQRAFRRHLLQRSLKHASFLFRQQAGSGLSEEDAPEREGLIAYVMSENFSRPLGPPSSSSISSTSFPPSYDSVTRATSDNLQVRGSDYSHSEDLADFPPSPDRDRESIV
Cytochrome P450 2D6, sequence (P10635 whole entry): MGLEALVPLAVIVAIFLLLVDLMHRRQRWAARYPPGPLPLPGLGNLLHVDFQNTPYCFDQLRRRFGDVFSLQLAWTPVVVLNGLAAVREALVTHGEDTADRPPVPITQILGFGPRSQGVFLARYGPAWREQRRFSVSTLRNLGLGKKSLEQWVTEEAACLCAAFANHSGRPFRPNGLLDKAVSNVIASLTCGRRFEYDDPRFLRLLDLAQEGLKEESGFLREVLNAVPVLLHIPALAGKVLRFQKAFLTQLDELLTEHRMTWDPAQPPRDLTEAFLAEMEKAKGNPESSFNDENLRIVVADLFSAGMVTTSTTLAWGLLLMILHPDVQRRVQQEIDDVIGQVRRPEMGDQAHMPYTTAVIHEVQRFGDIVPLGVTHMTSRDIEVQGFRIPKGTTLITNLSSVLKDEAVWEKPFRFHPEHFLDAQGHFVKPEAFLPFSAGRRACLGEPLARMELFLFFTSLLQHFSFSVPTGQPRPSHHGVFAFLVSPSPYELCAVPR

Row | IC50 [1] [µM] | IC50 [2] [µM] | IC50 [3] [µM] | IC50 [4] [µM] | IC50 [5] [µM] | IC50 [7] [µM] | IC50 [9] [µM] | IC50 [10] [µM] | Compound | IC50 [6] [µM] | IC50 [8] [µM]
1 | > 10 | > 100 | 0.398 | > 10 | > 10 | 0.052 | > 30 | 0.038 | O=C(O)CC1(c2ccccc2)CCCN(C(=O)Nc2ccc(Cl)cc2)C1 (stereo unspecified) | > 10 | > 30
2 | > 10 | > 100 | 0.015 | < 10 | 10 | 0.001 | 0.9 | < 0.001 | O=C(Nc1ccc(Cl)cc1)N1CCCC(CCO)(c2ccccc2)C1 (stereo unspecified) | > 10 | 0.07
3 | > 10 | – | 0.006 | < 10 | > 10 | 0.007 | 0.9 | – | CC1(c2ccccc2)CCCN(C(=O)Nc2ccc(-c3ccccc3)cc2)C1 (stereo unspecified) | < 10 | 21
4 | > 10 | > 100 | 0.07 | > 10 | > 10 | 0.016 | > 30 | < 0.001 | O=C(O)CCC1(c2ccccc2C(F)(F)F)CCCN(C(=O)Nc2ccc(Cl)cc2)C1 (stereo unspecified) | > 10 | > 30
5 | – | – | 0.003 | – | – | < 0.001 | – | – | COC(=O)CCC1(c2ccccc2)CCCN(C(=O)Nc2ccc(Cl)cc2)C1 (stereo unspecified) | – | –
6 | > 10 | > 100 | 0.176 | > 10 | > 10 | – | > 30 | 0.006 | O=C(O)CCCC1(c2ccccc2)CCCN(C(=O)Nc2ccc(Cl)cc2)C1 (stereo unspecified) | > 10 | > 30
7 | > 10 | > 100 | 0.12 | > 10 | > 10 | 0.005 | > 30 | < 0.001 | O=C(O)CCCCC1(c2ccccc2)CCCN(C(=O)Nc2ccc(Cl)cc2)C1 (stereo unspecified) | > 10 | > 30
8 | > 10 | > 100 | 0.467 | 10 | > 10 | 0.03 | > 30 | – | O=C(O)CCC1(c2ccncc2)CCCN(C(=O)Nc2ccc(Cl)cc2)C1 (stereo unspecified) | > 10 | > 30
9 | > 10 | > 100 | 0.176 | > 10 | > 10 | 0.012 | > 30 | – | O=C(O)CCC1(c2cccc(C(F)(F)F)c2)CCCN(C(=O)Nc2ccc(Cl)cc2)C1 (stereo unspecified) | > 10 | > 30
10 | > 10 | > 100 | 0.12 | > 10 | > 10 | 0.005 | > 30 | < 0.001 | O=C(O)CCC1(c2ccc(C(F)(F)F)cc2)CCCN(C(=O)Nc2ccc(Cl)cc2)C1 (stereo unspecified) | > 10 | > 30
11 | > 10 | – | 0.29 | > 10 | > 10 | 0.019 | > 30 | – | O=C(O)CCC1(c2ccccn2)CCCN(C(=O)Nc2ccc(Cl)cc2)C1 (stereo unspecified) | > 10 | > 30
12 | 10 | > 100 | 0.032 | 10 | > 10 | – | 4 | < 0.001 | CNC(=O)CCC1(c2ccccc2)CCCN(C(=O)Nc2ccc(Cl)cc2)C1 (stereo unspecified) | > 10 | 8
13 | > 10 | – | 0.413 | < 10 | > 10 | – | > 30 | < 0.001 | O=C(O)CCC1(c2ccc(-c3ccccc3)cc2)CCCN(C(=O)Nc2ccc(OC(F)(F)F)cc2)C1 (stereo unspecified) | < 10 | 21

Further lines, the compound ahead of its results:

Row | Compound | IC50 [1] [µM] | IC50 [2] [µM] | IC50 [3] [µM] | IC50 [4] [µM] | IC50 [5] [µM] | IC50 [7] [µM] | IC50 [9] [µM] | IC50 [10] [µM] | IC50 [6] [µM] | IC50 [8] [µM]
14 | CC1(c2ccccc2)CCCN(C(=O)Nc2ccncc2)C1 (stereo unspecified) | < 10 | > 100 | 0.349 | > 10 | > 10 | 0.55 | 15 | – | > 10 | 5
15 | N#CCCC1(c2ccccc2)CCCN(C(=O)Nc2ccc(Cl)cc2)C1 (stereo unspecified) | > 10 | > 100 | 0.016 | > 10 | > 10 | – | 7 | < 0.001 | > 10 | 10
16 | CC1(c2ccccc2)CCCN(C(=O)Nc2noc3ccccc23)C1 (stereo unspecified) | > 10 | – | 0.207 | < 10 | > 10 | – | 19 | – | < 10 | 18
17 | O=C(CCC1(c2ccccc2)CCCN(C(=O)Nc2ccc(Cl)cc2)C1)Nc1nn[nH]n1 (stereo unspecified) | > 10 | > 100 | 0.034 | > 10 | > 10 | 0.0014 | – | 0.0014 | – | 27
18 | CC1(c2ccccc2)CCCN(C(=O)NCCCc2cccnc2)C1 (stereo unspecified) | < 10 | 3 | – | > 10 | > 10 | 0.007 | – | 0.008 | – | 5
19 | O=C(O)CCC1(c2cccnc2)CCCN(C(=O)Nc2ccc(Cl)cc2)C1 (stereo unspecified) | > 10 | – | 0.331 | > 10 | > 10 | 0.028 | > 30 | – | > 10 | > 30
20 | CC1(c2ccccc2)CCCN(C(=O)NCc2ccc(-c3ccccc3C(F)(F)F)cc2)C1 (stereo unspecified) | < 10 | > 100 | 0.011 | < 10 | > 10 | 0.008 | 0.7 | – | > 1 | 0.2
21 | CC1(c2ccccc2)CCCN(C(=O)NCc2ccc(-c3cccc(Cl)c3)cc2)C1 (stereo unspecified) | < 10 | 22 | 0.007 | – | – | 0.014 | – | – | – | 2
22 | CC1(c2ccccc2)CCCN(C(=O)NCCc2ccc3nccnc3c2)C1 (stereo unspecified) | < 10 | > 100 | 0.019 | < 10 | 10 | – | – | 0.003 | – | 9
23 | CC1(c2ccccc2)CCCN(C(=O)NCc2ccc(-c3ccc4[nH]ccc4c3)cc2)C1 (stereo unspecified) | > 10 | 14 | 0.006 | < 10 | 10 | – | 1 | 0.003 | > 10 | 0.8
24 | O=C(CCC1(c2ccccc2)CCCN(C(=O)Nc2ccc(Cl)cc2)C1)N1CCOCC1 (stereo unspecified) | > 10 | – | 0.1 | > 10 | > 10 | 0.008 | 26 | < 0.001 | > 10 | 29
25 | CCN(CC)C(=O)CCC1(c2ccccc2)CCCN(C(=O)Nc2ccc(Cl)cc2)C1 (stereo unspecified) | < 10 | – | 0.031 | > 10 | > 10 | 0.003 | 1 | – | > 10 | 6
26 | CC1(c2ccccc2)CCCN(C(=O)N[C@H]2C[C@@H]2c2ccccc2)C1 (stereo partly specified) | < 10 | > 100 | 0.004 | < 10 | – | 0.001 | 10 | < 0.001 | > 10 | 26

From ChEMBL document CHEMBL1154229 (Bioorg Med Chem Lett, 2009)
